Where a SMILES comes first, the peptide text is derived from it. The star is where a group is joined. X1 = C[C@]12CC[C@@H]3c4ccc(OCC(=O)*)cc4CC[C@H]3[C@@H]1CCC2O
Key:
Mus musculus [1] = test: Effect on uterus weight in mouse at 0.011 mmol/kg, ip; type: functional
In short: (§1)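 Dose study in abdominally ovariectomized female Kuiming mice (30.7 ± 3.1 g). Daily i.p. dosing in aqueous 0.5% CMC from day 5 after surgery for 4 weeks, at 110.3, 55.15 or 11.03 × 10-3 mmol/kg. Liver, lung, spleen and uterus were removed after pentobarbital euthanasia and weighed. n = 12, ANOVA, p < 0.05.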

Mus musculus [2] = test: Effect on dry weight of femurs in ovariectomized mouse at 0.1103 mmol/kg, ip once daily for 4 weeks; type: functional, Femur
In short: (§2)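 Female Kuiming mice (7 weeks, 30.7 ± 3.1 g) ovariectomized, sham group abdominorotomy. From day 5, i.p. once daily for 4 weeks at 110.3 × 10-3 mmol/kg in 0.5% CMC. Left femur cleaned, length measured, defatted in chloroform-methanol (2:1, 2 × 3 h), dried 120 °C 6 h for dry weight, ashed 800 °C 8 h. Mineral content = ash/dry weight. Ash dissolved in 6 N HCl and diluted. Ca by o-methylphenolphthalein complexone, P by molybdenum blue. Lungs and livers weighed directly.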

Mus musculus [3] = test: Effect on uterus weight in mouse at 0.055 mmol/kg, ip; type: functional; in short: as §1
Mus musculus [4] = test: Effect on spleen weight in mouse at 0.055 mmol/kg, ip; type: functional
In short: (§3)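 Dose-response in OVX Kuiming mice, i.p. daily for 4 weeks in 0.5% CMC at 11.03, 55.15 or 110.3 × 10-3 mmol/kg. Left femur: length, then defatting, drying at 120 °C for 6 h (dry weight), ashing at 800 °C for 8 h. Ash/dry ratio gives mineral content. Ash Ca and P measured colorimetrically. Liver, lung and spleen weighed directly. n = 12, ANOVA.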

Mus musculus [5] = test: Effect on spleen weight in mouse at 0.011 mmol/kg, ip; type: functional; in short: as §3
Mus musculus [6] = test: Effect on liver weight in ovariectomized mouse at 0.110 mmol/kg, ip once daily for 4 weeks; type: functional; in short: as §2
Mus musculus [7] = test: Effect on serum calcium level in ovariectomized mouse at 0.1103 mmol/kg, ip once daily for 4 weeks; type: functional
In short: (§4)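 OVX Kuiming mice dosed i.p. daily for 4 weeks in 0.5% CMC. Blood taken retro-orbitally on the day after the last dose, stood 30 min, spun at 3000 g for 20 min, serum stored at -20 °C. Calcium by o-methylphenolphthalein complexone, phosphorus by molybdenum blue, ALP by activity with disodium phenylphosphate substrate.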

Mus musculus [8] = test: Effect on lung weight in mouse at 0.011 mmol/kg, ip; type: functional; in short: as §3
Mus musculus [9] = test: Effect on serum phosphorous Concentration in mouse at 0.110 mmol/kg, po; type: functional
In short: (§5)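 Oral OVX Kuiming mouse model, dosed daily for 4 weeks at 110.3 × 10-3 mmol/kg in 0.5% CMC. Retro-orbital blood stood 30 min at room temperature and was spun at 3000 g for 20 min. Serum kept at -20 °C. Calcium read by o-methylphenolphthalein complexone, phosphorus by molybdenum blue, ALP by activity on disodium phenylphosphate substrate.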

Mus musculus [10] = test: Effect on femur length in recipient mouse at 0.011 mmol/kg, ip; type: functional; in short: as §3
Mus musculus [11] = test: Effect on serum ALP level in mouse at 0.011 mmol/kg, ip; type: functional
In short: (§6)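 Dose-response in OVX Kuiming mice, i.p. daily for 4 weeks in 0.5% CMC at 11.03, 55.15 or 110.3 × 10-3 mmol/kg. Serum from retro-orbital blood (3000 g, 20 min). Calcium by o-methylphenolphthalein complexone, phosphorus by molybdenum blue, ALP by activity on disodium phenylphosphate. n = 12, ANOVA.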

Mus musculus [12] = test: Increase in body weight in ovariectomized mouse at 0.1103 mmol/kg, ip once daily for 4 weeks; type: functional
In short: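 Female Kuiming mice (30.7 ± 3.1 g) underwent abdominal OVX; the sham group had abdominorotomy only. From day 5 after surgery, i.p. dosing once daily for 4 weeks at 110.3 × 10-3 mmol/kg in aqueous 0.5% CMC. Body weight was recorded on the day of the last administration.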

Mus musculus [13] = test: Effect on liver weight in mouse at 0.011 mmol/kg, ip; type: functional; in short: as §3
Mus musculus [14] = test: Effect on femur ash weight in ovariectomized mouse at 0.1103 mmol/kg, ip once daily for 4 weeks; type: functional; in short: as §2
Mus musculus [15] = test: Effect on femur ash weight in recipient mouse at 0.011 mmol/kg, ip; type: functional; in short: as §3
Mus musculus [16] = test: Effect on mineral content in ovariectomized mouse at 0.1103 mmol/kg, ip once daily for 4 weeks; type: functional; in short: as §2
Mus musculus [17] = test: Effect on mineral level in mouse femur at 0.055 mmol/kg, ip; type: functional; in short: as §3
Mus musculus [18] = test: Effect on uterus weight in mouse at 0.1103 mmol/kg, po; type: functional
Mus musculus [19] = test: Effect on calcium level in mouse femur at 0.055 mmol/kg, ip; type: functional; in short: as §3
Mus musculus [20] = test: Effect on serum phosphorous level in mouse at 0.055 mmol/kg, ip; type: functional; in short: as §6
Mus musculus [21] = test: Effect on serum ALP lavel in ovariectomized mouse at 0.1103 mmol/kg, ip once daily for 4 weeks; type: functional; in short: as §4
Mus musculus [22] = test: Effect on serum calcium level in mouse at 0.055 mmol/kg, ip; type: functional; in short: as §6
Mus musculus [23] = test: Effect on phosphorus level in ovariectomized mouse at 0.1103 mmol/kg, ip once daily for 4 weeks; type: functional; in short: as §2
Mus musculus [24] = test: Effect on spleen weight in mouse at 0.1103 mmol/kg, po; type: functional
In short: (§7)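 Female Kuiming mice (7 weeks old, 30.7 ± 3.1 g) under abdominal OVX, sham group abdominorotomy only. From day 5 after surgery, dosed orally once daily for 4 weeks at 110.3 × 10-3 mmol/kg in 0.5% CMC (0.2 mL), vehicle group CMC alone. Blood drawn retro-orbitally, then left femur and organs removed under pentobarbital (40.0 mg/kg, i.p.).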

Mus musculus [25] = test: Effect on serum ALP level in mouse at 0.1103 mmol/kg, ip; type: functional; in short: as §4
Mus musculus [26] = test: Effect on serum ALP level in mouse at 0.055 mmol/kg, ip; type: functional; in short: as §6
Mus musculus [27] = test: Effect on lung weight in mouse at 0.055 mmol/kg, ip; type: functional; in short: as §3
Mus musculus [28] = test: Effect on calcium level in ovariectomized mouse at 0.1103 mmol/kg, ip once daily for 4 weeks; type: functional; in short: as §2
Mus musculus [29] = test: Effect on phosphorous level in mouse femur at 0.055 mmol/kg, ip; type: functional; in short: as §3
Mus musculus [30] = test: Effect on lung weight in ovariectomized mouse at 0.1103 mmol/kg, ip once daily for 4 weeks; type: functional; in short: as §2
Mus musculus [31] = test: Effect on spleen weight in ovariectomized mouse at 0.1103 mmol/kg, ip once daily for 4 weeks; type: functional
In short: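 Female Kuiming mice (7 weeks old, 30.7 ± 3.1 g), abdominal OVX under pentobarbital (40.0 mg/kg i.p.). From day 5 after surgery, i.p. injection once daily for 4 weeks, compound in aqueous 0.5% CMC prepared just before use. The day after the last dose, mice were anesthetized and killed, and lungs, livers, spleens and uteri were removed and weighed directly. n = 12, ANOVA, p < 0.05.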

Mus musculus [32] = test: Effect on dry weight of femur in recipient mouse at 0.011 mmol/kg, ip; type: functional; in short: as §3
Mus musculus [33] = test: Effect on mineral content in mouse at 0.1103 mmol/kg, po; type: functional; in short: as §7
Mus musculus [34] = test: Effect on calcium level in mouse femur at 0.011 mmol/kg, ip; type: functional; in short: as §3
Mus musculus [35] = test: Effect on serum calcium level in mouse at 0.1103 mmol/kg, po; type: functional; in short: as §5

Compound	Activity (Mus musculus [1]) [mg]	Activity (Mus musculus [2]) [mg]	Activity (Mus musculus [3]) [mg]	Activity (Mus musculus [4]) [mg]	Activity (Mus musculus [5]) [mg]	Activity (Mus musculus [6]) [g]	Activity (Mus musculus [7]) [mmol/L]	Activity (Mus musculus [8]) [mg]	Activity (Mus musculus [9]) [mmol/L]	Activity (Mus musculus [10]) [cm]	Activity (Mus musculus [11]) [U/L]	Activity (Mus musculus [12]) [g]	Activity (Mus musculus [13]) [g]	Activity (Mus musculus [14]) [mg]	Activity (Mus musculus [15]) [mg]	Ratio (Mus musculus [16])	Ratio (Mus musculus [17])	Activity (Mus musculus [18]) [mg]	Activity (Mus musculus [19]) [%]	Activity (Mus musculus [20]) [mmol/L]	also measured
CC(C)[C@H](NC(=O)[C@H](CC(=O)O)NC(=O)CNC(=O)[C@H](CCCNC(=N)N)NC(=O)COc1ccc2c(c1)CC[C@@H]1[C@@H]2CC[C@]2(C)C(O)CC[C@@H]12)C(=O)O (stereo not given in full) (X1-RGDV-OH)	55.7	63.7	57.6	140	156	1.363	2.003	188	1.61	1.64	38.5	35.2	1.48	40	20.6	0.63	0.539	40.7	57.13	1.586	Activity (Mus musculus [21]): 30.514 U/L; Activity (Mus musculus [22]): 2.084 mmol/L; Activity (Mus musculus [23]): 24.991%; Activity (Mus musculus [24]): 134 mg; Activity (Mus musculus [25]): 30.5 U/L; Activity (Mus musculus [26]): 32.786 U/L; Activity (Mus musculus [27]): 179 mg; Activity (Mus musculus [28]): 58.35%; Activity (Mus musculus [29]): 24.315%; Activity (Mus musculus [30]): 162 mg; Activity (Mus musculus [31]): 132 mg; Activity (Mus musculus [32]): 50.9 mg; Ratio (Mus musculus [33]): 51.9%; Activity (Mus musculus [34]): 42.1%; Activity (Mus musculus [35]): 2.04 mmol/L
C[C@]12CC[C@@H]3c4ccc(OCC(=O)N[C@@H](CCCNC(=N)N)C(=O)NCC(=O)N[C@@H](CC(=O)O)C(=O)N[C@@H](CO)C(=O)O)cc4CC[C@H]3[C@@H]1CCC2O (stereo not given in full) (X1-RGDS-OH)	52.8	63.4	48.6	136	125	1.377	2.004	181	1.6	1.642	40.3	35.2	1.42	37	18.1	0.582	0.479	43.2	52.1	1.607	Activity (Mus musculus [21]): 31.429 U/L; Activity (Mus musculus [22]): 2.047 mmol/L; Activity (Mus musculus [23]): 24.949%; Activity (Mus musculus [24]): 138 mg; Activity (Mus musculus [25]): 31.4 U/L; Activity (Mus musculus [26]): 33.616 U/L; Activity (Mus musculus [27]): 167 mg; Activity (Mus musculus [28]): 54.885%; Activity (Mus musculus [29]): 24.274%; Activity (Mus musculus [30]): 173 mg; Activity (Mus musculus [31]): 124 mg; Activity (Mus musculus [32]): 48.8 mg; Ratio (Mus musculus [33]): 52.2%; Activity (Mus musculus [34]): 41.5%; Activity (Mus musculus [35]): 2.03 mmol/L
C[C@]12CC[C@@H]3c4ccc(OCC(=O)N[C@@H](CCCNC(=N)N)C(=O)NCC(=O)N[C@@H](CC(=O)O)C(=O)N[C@@H](Cc5ccccc5)C(=O)O)cc4CC[C@H]3[C@@H]1CCC2O (stereo not given in full) (X1-RGDF-OH)	60.6	64.2	55.3	123	145	1.395	2.005	174	1.6	1.623	38.6	33.1	1.57	35.8	20.8	0.585	0.504	47.5	54.493	1.602	Activity (Mus musculus [21]): 31.529 U/L; Activity (Mus musculus [22]): 2.04 mmol/L; Activity (Mus musculus [23]): 25.46%; Activity (Mus musculus [24]): 135 mg; Activity (Mus musculus [25]): 31.5 U/L; Activity (Mus musculus [26]): 33.746 U/L; Activity (Mus musculus [27]): 155 mg; Activity (Mus musculus [28]): 56.69%; Activity (Mus musculus [29]): 24.845%; Activity (Mus musculus [30]): 169 mg; Activity (Mus musculus [31]): 131 mg; Activity (Mus musculus [32]): 46.9 mg; Ratio (Mus musculus [33]): 52.5%; Activity (Mus musculus [34]): 42.9%; Activity (Mus musculus [35]): 2.04 mmol/L

From ChEMBL document CHEMBL1145431, “Improved anti-osteoporosis potency and reduced endometrial membrane hyperplasia during hormone replacement therapy with estrogen-RGD peptide conjugates” (2007)
